{
  "source": "paper PMC7415964",
  "about": "(The Journal of Biological Chemistry, 2021)",
  "key": {"[1]": {"test_system": "CCL18", "test": "Fluorescence polarization assay, CCL18", "format": "binding", "details": "BK1.1FITC 50 nM, chemokine 1 μM, compared with negative control CXCL1", "procedure,_shortened": "(§1)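 Polarization read with FITC filters, gain set at 35 mP on a peptide-only well, and converted to anisotropy, A = 2P/(3 − P). CXCL1 negative control. Two technical, three biological replicates. One-way ANOVA with Sidak's correction.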"}, "[2]": {"target": "T1, CCL8 (Homo sapiens, UniProt P80075)", "T1 sequence (P80075 24-99)": "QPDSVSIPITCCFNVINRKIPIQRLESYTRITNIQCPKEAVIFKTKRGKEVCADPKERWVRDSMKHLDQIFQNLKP", "test": "Fluorescence polarization assay, CCL8", "format": "binding", "details": "fluorescent peptide 50 nM, CCL8 1 μM, 30 min, compared with scrambled control", "procedure,_shortened": "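Polarization read with FITC filters, gain set to 35 mP on a peptide-only well, and converted to anisotropy A = 2P/(3 − P). Two technical × three biological replicates. Scrambled FITC peptide as negative control; one-way ANOVA with Sidak's correction.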"}, "[3]": {"test_system": "CCL7", "test": "Fluorescence polarization assay, CCL7", "format": "binding", "details": "BK1.1FITC 50 nM, chemokine 1 μM, compared with negative control CXCL1", "procedure,_shortened": "as §1"}, "[4]": {"target": "EVA1(P672_(22-32)) hybrid protein (not stated | Rhipicephalus pulchellus)", "test": "BLI"}, "[5]": {"target": "C–C motif chemokine ligand 8 (CCL8) (human) (UniProt P80075)"}, "[6]": {"target": "human CCL8-647 (human) (UniProt P80075)", "test": "flow cytometry on cells"}, "[7]": {"target": "human CCL2-647 (human) (UniProt P13500)", "sequence (P13500 24-99)": "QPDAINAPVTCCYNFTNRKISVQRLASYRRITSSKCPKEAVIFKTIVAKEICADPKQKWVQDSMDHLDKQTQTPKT", "test": "flow cytometry on cells"}, "[8]": {"target": "T2, C–C motif chemokine ligand 8 (CCL8) (human), P80075", "T2 chain": "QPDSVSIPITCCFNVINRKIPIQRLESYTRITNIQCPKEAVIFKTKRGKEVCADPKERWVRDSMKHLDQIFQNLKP", "test": "native MS", "details": "remark: other sources report otherwise"}, "[9]": {"test_system": "P672–CCL8 complex", "test": "Hydrogen–deuterium exchange MS of the P672–CCL8 complex", "details": "complex versus free CCL8; 5 s, 30 s, 5 min, 60 min; triplicate"}},
  "note": "Where a SMILES comes first, the peptide text is derived from it. The star is where a group is joined. FITC = O=C1OC2(c3ccc(O)cc3Oc3cc(O)ccc32)c2ccc(NC(=S)*)cc21",
  "data": [
    {"molecule": "CC(C)[C@H](NC(=O)[C@@H]1CCCN1C(=O)[C@H](CCCCN)NC(=O)[C@H](Cc1ccccc1)NC(=O)[C@H](Cc1ccccc1)NC(=O)[C@H](CC(=O)O)NC(=O)[C@H](CCC(=O)O)NC(=O)[C@H](Cc1ccc(O)cc1)NC(=O)[C@H](CC(=O)O)NC(=O)[C@H](CCC(=O)O)NC(=O)[C@H](CC(=O)O)NC(=O)[C@H](CCC(=O)O)NC(=S)Nc1ccc2c(c1)C(=O)OC21c2ccc(O)cc2Oc2cc(O)ccc21)C(=O)N[C@H](C(=O)N[C@@H](C)C(=O)N[C@@H](Cc1ccc(O)cc1)C(=O)N[C@@H](Cc1ccccc1)C(N)=O)[C@@H](C)O", "note": "[BK1.1FITC] ({FITC}-EDEDYEDFFKPVTAYF-NH2)", "values": [
      {"measurement": "change in anisotropy with CCL18", "setting": "[1]", "result": "significant increases in anisotropy"},
      {"measurement": "change in anisotropy upon incubation with CCL8", "setting": "[2]", "result": "displayed an increase in anisotropy"},
      {"measurement": "change in anisotropy with CCL7", "setting": "[3]", "result": "significant increases in anisotropy"}
    ]},
    {"molecule": "C–C motif chemokine ligand 8 (CCL8) (from UniProt P80075 24-99)", "values": [
      {"measurement": "Kd", "setting": "[4]", "result": 490, "unit": "nM"}
    ]},
    {"molecule": "evasin EVA-P672 (natural protein)", "values": [
      {"measurement": "IC50 of inhibition of CCL8-induced THP-1 cell migration", "setting": "[5]", "result": 2.6, "unit": "nM"},
      {"measurement": "IC50", "setting": "[6]", "result": 21, "unit": "nM"},
      {"measurement": "IC50", "setting": "[7]", "result": 21, "unit": "nM"}
    ]},
    {"molecule": "C–C motif chemokine ligand 8 (CCL8), P80075 24-99 (ligand) QPDSVSIPITCCFNVINRKIPIQRLESYTRITNIQCPKEAVIFKTKRGKEVCADPKERWVRDSMKHLDQIFQNLKP", "values": [
      {"measurement": "stoichiometry N", "setting": "[8]", "result": 2},
      {"measurement": "% relative deuterium uptake (%D), CCL8 Arg18–Ser27", "setting": "[9]", "result": "−6 to −18", "unit": "%"}
    ]}
  ]
}
